Measurements: ChEMBL document CHEMBL1146375, “Synthetic studies on novel benzimidazolopeptides with antimicrobial, cytotoxic and anthelmintic potential” (2007)
Values after ≈ are worked out from the molar mass of the structure shown. Residues, ends and D or L forms follow the SMILES beside them. *: point of attachment. X4 = Cc1cc2nc(-c3ccc(C(=O)*)cc3)[nH]c2cc1C

System: Escherichia coli
Assay: Antibacterial activity against Escherichia coli NCIM 2065 after 18 hrs by disc diffusion method
Assay type: functional
Conditions: not given
Summary of the method: (§1)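 Modified Kirby-Bauer disc diffusion. Plates inoculated with spore suspension (about 6 × 10⁴ spores mL^-1). Sterile 6 mm paper discs carried test samples at 10 mg mL^-1; ciprofloxacin disc as reference, DMF disc as negative control. Plates held 18 h at 37 °C. Inhibition zone diameters (mm) averaged over triplicate sets.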

Q: Which “inhibition zone (IZ)” value does the source give for `CC[C@H](C)[C@H](NC(=O)CNC(=O)[C@H](Cc1c[nH]c2ccccc12)NC(=O)c1ccc(-c2nc3cc(C)c(C)cc3[nH]2)cc1)C(=O)N[C@@H](C)C(=O)OC` (X4-WGIA-OMe) here?
A: 18 mm

System: Candida albicans
Assay: Antifungal activity against Candida albicans MUCC 29 after 48 hrs by disc diffusion method
Assay type: functional
Conditions: not given
Summary of the method: (§2)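 Agar well diffusion on plates inoculated with spore suspension in normal saline from cultures on Sabouraud's broth. Wells punched and loaded with test samples or griseofulvin at 10 mg mL^-1, with DMSO as negative control. Incubated 48 h at 37 °C.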

Q: For `CC[C@H](C)[C@H](NC(=O)CNC(=O)[C@H](Cc1c[nH]c2ccccc12)NC(=O)c1ccc(-c2nc3cc(C)c(C)cc3[nH]2)cc1)C(=O)N[C@@H](C)C(=O)OC` (X4-WGIA-OMe), which “inhibition zone (IZ)” value is on record?
A: 19 mm

System: Escherichia coli
Assay: Antibacterial activity against Escherichia coli NCIM 2065 after 18 hrs by tube dilution method
Assay type: functional
Conditions: NCIM 2065, 18 h

Q: For `CC[C@H](C)[C@H](NC(=O)CNC(=O)[C@H](Cc1c[nH]c2ccccc12)NC(=O)c1ccc(-c2nc3cc(C)c(C)cc3[nH]2)cc1)C(=O)N[C@@H](C)C(=O)OC` (X4-WGIA-OMe), which MIC is on record?
A: 12.5 µg/mL (≈ 17.7 µM)

System: Staphylococcus aureus
Assay: Antibacterial activity against Staphylococcus aureus NCIM 2079 after 18 hrs by tube dilution method
Assay type: functional
Conditions: NCIM 2079, 18 h
Summary of the method: (§3)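 Tube dilution MIC. Stock diluted in sterile broth to seven concentrations from 200 to 3.1 […]. Each tube inoculated with one loopful of test bacterium and incubated 18 h at 37 °C. MIC read from presence or absence of growth.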

Q: With `CC[C@H](C)[C@H](NC(=O)CNC(=O)[C@H](Cc1c[nH]c2ccccc12)NC(=O)c1ccc(-c2nc3cc(C)c(C)cc3[nH]2)cc1)C(=O)N[C@@H](C)C(=O)OC` (X4-WGIA-OMe) as the compound, how does the MIC read?
A: 12.5 µg/mL (≈ 17.7 µM)

System: Pontoscolex corethrurus
Assay: Anthelmintic activity against Pontoscolex corethrurus ICARBC 408 assessed as mean death time
Assay type: functional
Conditions: not given
Summary of the method: (§4)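 Earthworms exposed to test suspensions at 2 mg mL−1, prepared by triturating compound with Tween 80 (0.5%) and distilled water, stirring 30 min, then diluting to 0.2% w/v. Mebendazole suspension was made the same way. Death was confirmed by moving worms into 50 °C warm water and looking for movement. Mean death time (min) taken from triplicate sets.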

Q: Which Time does the source give for `CC[C@H](C)[C@H](NC(=O)CNC(=O)[C@H](Cc1c[nH]c2ccccc12)NC(=O)c1ccc(-c2nc3cc(C)c(C)cc3[nH]2)cc1)C(=O)N[C@@H](C)C(=O)OC` (X4-WGIA-OMe) here?
A: 29.57 min

System: Microsporum audouinii
Assay: Antifungal activity against Microsporum audouinii MUCC 545 after 48 hrs by tube dilution method
Assay type: functional
Conditions: not given
Summary of the method: (§5)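 Tube dilution MIC as for bacteria (seven concentrations, 200–3.1 […]), with DMSO in place of DMF. Tubes inoculated with fungal culture and incubated 48 h at 37 °C. MIC read from presence or absence of growth.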

Q: For `CC[C@H](C)[C@H](NC(=O)CNC(=O)[C@H](Cc1c[nH]c2ccccc12)NC(=O)c1ccc(-c2nc3cc(C)c(C)cc3[nH]2)cc1)C(=O)N[C@@H](C)C(=O)OC` (X4-WGIA-OMe), which MIC is on record?
A: 6 µg/mL (≈ 8.48 µM)

System: Staphylococcus aureus
Assay: Antibacterial activity against Staphylococcus aureus NCIM 2079 after 18 hrs by disc diffusion method
Assay type: functional
Conditions: not given
Summary of the method: as §1

Q: For `CC[C@H](C)[C@H](NC(=O)CNC(=O)[C@H](Cc1c[nH]c2ccccc12)NC(=O)c1ccc(-c2nc3cc(C)c(C)cc3[nH]2)cc1)C(=O)N[C@@H](C)C(=O)OC` (X4-WGIA-OMe), which “inhibition zone (IZ)” value is on record?
A: 10 mm

System: Trichophyton benhamiae
Assay: Antifungal activity against Trichophyton mentagrophytes MUCC 665 after 48 hrs by tube dilution method
Assay type: functional, Arthroderma benhamiae
Conditions: not given
Summary of the method: as §5

Q: With `CC[C@H](C)[C@H](NC(=O)CNC(=O)[C@H](Cc1c[nH]c2ccccc12)NC(=O)c1ccc(-c2nc3cc(C)c(C)cc3[nH]2)cc1)C(=O)N[C@@H](C)C(=O)OC` (X4-WGIA-OMe) as the compound, how does the MIC read?
A: 25 µg/mL (≈ 35.3 µM)

System: Pontoscolex corethrurus
Assay: Anthelmintic activity against Pontoscolex corethrurus ICARBC 408 assessed as mean paralyzing time
Assay type: functional
Conditions: not given
Summary of the method: (§6)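 Earthworms exposed to test suspensions at 2 mg mL^-1 (0.2% w/v), made by triturating compound with Tween 80 (0.5%) and distilled water, then mechanically stirred 30 min. Mebendazole suspension prepared alike as reference. Paralysis and death times recorded; death confirmed by no movement in 50 °C water. Means from triplicate sets.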

Q: For `CC[C@H](C)[C@H](NC(=O)CNC(=O)[C@H](Cc1c[nH]c2ccccc12)NC(=O)c1ccc(-c2nc3cc(C)c(C)cc3[nH]2)cc1)C(=O)N[C@@H](C)C(=O)OC` (X4-WGIA-OMe), which Time is on record?
A: 17.22 min

System: Trichophyton benhamiae
Assay: Antifungal activity against Trichophyton mentagrophytes MUCC 665 after 48 hrs by disc diffusion method
Assay type: functional, Arthroderma benhamiae
Conditions: not given
Summary of the method: as §2

Q: With `CC[C@H](C)[C@H](NC(=O)CNC(=O)[C@H](Cc1c[nH]c2ccccc12)NC(=O)c1ccc(-c2nc3cc(C)c(C)cc3[nH]2)cc1)C(=O)N[C@@H](C)C(=O)OC` (X4-WGIA-OMe) as the compound, how does the “inhibition zone (IZ)” value read?
A: 9 mm

System: not listed separately
Assay: Anthelmintic activity against Megascoplex konkanensis ICARBC 211 assessed as mean paralyzing time
Assay type: functional
Conditions: not given
Summary of the method: as §6

Q: For `CC[C@H](C)[C@H](NC(=O)CNC(=O)[C@H](Cc1c[nH]c2ccccc12)NC(=O)c1ccc(-c2nc3cc(C)c(C)cc3[nH]2)cc1)C(=O)N[C@@H](C)C(=O)OC` (X4-WGIA-OMe), which TIME is on record?
A: 0.221 h

System: Eudrilus
Assay: Anthelmintic activity against Eudrilus sp. assessed as mean paralyzing time
Assay type: functional
Conditions: not given
Summary of the method: as §6

Q: With `CC[C@H](C)[C@H](NC(=O)CNC(=O)[C@H](Cc1c[nH]c2ccccc12)NC(=O)c1ccc(-c2nc3cc(C)c(C)cc3[nH]2)cc1)C(=O)N[C@@H](C)C(=O)OC` (X4-WGIA-OMe) as the compound, how does the Time read?
A: 13.59 min

System: Pseudomonas aeruginosa
Assay: Antibacterial activity against Pseudomonas aeruginosa NCIM 2034 after 18 hrs by tube dilution method
Assay type: functional
Conditions: NCIM 2034, 18 h
Summary of the method: as §3

Q: With `CC[C@H](C)[C@H](NC(=O)CNC(=O)[C@H](Cc1c[nH]c2ccccc12)NC(=O)c1ccc(-c2nc3cc(C)c(C)cc3[nH]2)cc1)C(=O)N[C@@H](C)C(=O)OC` (X4-WGIA-OMe) as the compound, how does the MIC read?
A: 6 µg/mL (≈ 8.48 µM)

System: Aspergillus niger
Assay: Antifungal activity against Aspergillus niger MUCC 177 after 48 hrs by disc diffusion method
Assay type: functional
Conditions: not given
Summary of the method: as §2

Q: With `CC[C@H](C)[C@H](NC(=O)CNC(=O)[C@H](Cc1c[nH]c2ccccc12)NC(=O)c1ccc(-c2nc3cc(C)c(C)cc3[nH]2)cc1)C(=O)N[C@@H](C)C(=O)OC` (X4-WGIA-OMe) as the compound, how does the “inhibition zone (IZ)” value read?
A: 19 mm

System: not listed separately
Assay: Anthelmintic activity against Megascoplex konkanensis ICARBC 211 assessed as mean death time
Assay type: functional
Conditions: not given
Summary of the method: as §6

Q: Which TIME does the source give for `CC[C@H](C)[C@H](NC(=O)CNC(=O)[C@H](Cc1c[nH]c2ccccc12)NC(=O)c1ccc(-c2nc3cc(C)c(C)cc3[nH]2)cc1)C(=O)N[C@@H](C)C(=O)OC` (X4-WGIA-OMe) here?
A: 0.375 h

System: Microsporum audouinii
Assay: Antifungal activity against Microsporum audouinii MUCC 545 after 48 hrs by disc diffusion method
Assay type: functional
Conditions: not given
Summary of the method: as §2

Q: Which “inhibition zone (IZ)” value does the source give for `CC[C@H](C)[C@H](NC(=O)CNC(=O)[C@H](Cc1c[nH]c2ccccc12)NC(=O)c1ccc(-c2nc3cc(C)c(C)cc3[nH]2)cc1)C(=O)N[C@@H](C)C(=O)OC` (X4-WGIA-OMe) here?
A: 10 mm

System: Candida albicans
Assay: Antifungal activity against Candida albicans MUCC 29 after 48 hrs by tube dilution method
Assay type: functional
Conditions: not given
Summary of the method: as §5

Q: Which MIC does the source give for `CC[C@H](C)[C@H](NC(=O)CNC(=O)[C@H](Cc1c[nH]c2ccccc12)NC(=O)c1ccc(-c2nc3cc(C)c(C)cc3[nH]2)cc1)C(=O)N[C@@H](C)C(=O)OC` (X4-WGIA-OMe) here?
A: 25 µg/mL (≈ 35.3 µM)

System: Eudrilus
Assay: Anthelmintic activity against Eudrilus sp. assessed as mean death time
Assay type: functional
Conditions: not given
Summary of the method: as §4

Q: For `CC[C@H](C)[C@H](NC(=O)CNC(=O)[C@H](Cc1c[nH]c2ccccc12)NC(=O)c1ccc(-c2nc3cc(C)c(C)cc3[nH]2)cc1)C(=O)N[C@@H](C)C(=O)OC` (X4-WGIA-OMe), which Time is on record?
A: 24.1 min

System: Pseudomonas aeruginosa
Assay: Antibacterial activity against Pseudomonas aeruginosa NCIM 2034 after 18 hrs by disc diffusion method
Assay type: functional
Conditions: not given
Summary of the method: as §1

Q: For `CC[C@H](C)[C@H](NC(=O)CNC(=O)[C@H](Cc1c[nH]c2ccccc12)NC(=O)c1ccc(-c2nc3cc(C)c(C)cc3[nH]2)cc1)C(=O)N[C@@H](C)C(=O)OC` (X4-WGIA-OMe), which “inhibition zone (IZ)” value is on record?
A: 20 mm

System: Bacillus subtilis
Assay: Antibacterial activity against Bacillus subtilis NCIM 2063 after 18 hrs by tube dilution method
Assay type: functional
Conditions: NCIM 2063, 18 h
Summary of the method: as §3

Q: With `CC[C@H](C)[C@H](NC(=O)CNC(=O)[C@H](Cc1c[nH]c2ccccc12)NC(=O)c1ccc(-c2nc3cc(C)c(C)cc3[nH]2)cc1)C(=O)N[C@@H](C)C(=O)OC` (X4-WGIA-OMe) as the compound, how does the MIC read?
A: 6 µg/mL (≈ 8.48 µM)

System: Bacillus subtilis
Assay: Antibacterial activity against Bacillus subtilis NCIM 2063 after 18 hrs by disc diffusion method
Assay type: functional
Conditions: not given
Summary of the method: as §1

Q: With `CC[C@H](C)[C@H](NC(=O)CNC(=O)[C@H](Cc1c[nH]c2ccccc12)NC(=O)c1ccc(-c2nc3cc(C)c(C)cc3[nH]2)cc1)C(=O)N[C@@H](C)C(=O)OC` (X4-WGIA-OMe) as the compound, how does the “inhibition zone (IZ)” value read?
A: 14 mm
